In ChEMBL document CHEMBL3758165, “In vitro interactions between anidulafungin and nonsteroidal anti-inflammatory drugs on biofilms of Candida spp” (2016):

How the values were obtained:
Format in all cases: functional
[1] = test system: Meyerozyma guilliermondii; test: Antibiofilm activity against Candida guilliermondii ATCC 6260 after 48 hrs by XTT reduction assay relative to control; set-up: scale not given: the % may be the effect or the level left
Summary of the method: (§1)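 Biofilms grown on autoclaved PVC disks: 1·10^6 cfu ml-1 cells, adhesion 1.5 h at 37 °C shaking 100 rpm, PBS wash, then 48 h at 37 °C in RPMI 1640 (MOPS, pH 7). Metabolic activity read by XTT–menadione reduction, 2 h at 37 °C, supernatant formazan at 490 nm, relative to drug-free control; triplicate on different days.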

[2] = test system: Meyerozyma guilliermondii; test: Antibiofilm activity against Candida guilliermondii a83 assessed as fractional inhibitory concentration by two dimensional checkerboard dilution method in presence of ibuprofen
Summary of the method: (§2)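 Biofilms were grown on PVC disks from 2 ml of a 1·10^6 cfu/ml cell suspension. Adhesion ran 1.5 h at 37 °C with shaking at 100 rpm. Disks were PBS-washed, then matured 48 h at 37 °C in RPMI 1640 (MOPS, pH 7). Biofilms were washed again and given 24 h at 37 °C of anidulafungin/NSAID checkerboard combinations (NSAID final 0.1 µM–100 mM). Read-out was XTT-menadione (2 h, 37 °C, 490 nm). SMIC was defined as 50% reduction versus drug-free control, from which FICI was calculated. Triplicates were run on different days.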

[3] = test system: Candida albicans; test: Antibiofilm activity against Candida albicans ATCC 90028 after 48 hrs by XTT reduction assay relative to control; set-up: scale not given: the % may be the effect or the level left; summary of the method: as §1
[4] = test system: Meyerozyma guilliermondii; test: Antibiofilm activity against Candida guilliermondii ATCC 6260 by two dimensional checkerboard dilution method in presence of ibuprofen
Summary of the method: (§3)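 Preformed 48 h disk biofilms (RPMI 1640, MOPS pH 7, 37 °C), PBS-washed, exposed 24 h at 37 °C on rocker to two-dimensional checkerboard of anidulafungin plus NSAID in RPMI; NSAID final 0.1 µM to 100 mM. XTT reduction at 490 nm; SMIC = combination giving 50% metabolic reduction versus drug-free control; FIC index calculated; triplicate on different days.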

[5] = test system: Meyerozyma guilliermondii; test: Antibiofilm activity against Candida guilliermondii a83 after 48 hrs by XTT reduction assay relative to control; set-up: scale not given: the % may be the effect or the level left
[6] = test system: Meyerozyma guilliermondii; test: Antibiofilm activity against Candida guilliermondii ATCC 6260 by two dimensional checkerboard dilution method in presence of diclofenac; summary of the method: as §3
[7] = test system: Candida albicans; test: Antibiofilm activity against Candida albicans ATCC 24433 by two dimensional checkerboard dilution method in presence of aspirin; summary of the method: as §3
[8] = test system: Nakaseomyces glabratus; test: Antibiofilm activity against Candida glabrata 18a10 assessed as fractional inhibitory concentration by two dimensional checkerboard dilution method in presence of aspirin; summary of the method: as §3
[9] = test system: Nakaseomyces glabratus; test: Antibiofilm activity against Candida glabrata 18a10 assessed as fractional inhibitory concentration by two dimensional checkerboard dilution method in presence of diclofenac; summary of the method: as §3
[10] = test system: Candida albicans; test: Antibiofilm activity against Candida albicans ATCC 24433 by two dimensional checkerboard dilution method in presence of diclofenac; summary of the method: as §3
[11] = test system: Candida albicans; test: Antibiofilm activity against Candida albicans 17a18 assessed as fractional inhibitory concentration by two dimensional checkerboard dilution method in presence of diclofenac; summary of the method: as §3
[12] = test system: Meyerozyma guilliermondii; test: Antibiofilm activity against Candida guilliermondii a83 assessed as fractional inhibitory concentration by two dimensional checkerboard dilution method in presence of diclofenac; summary of the method: as §2
[13] = test system: Candida albicans; test: Antibiofilm activity against Candida albicans ATCC 10231 assessed as fractional inhibitory concentration by two dimensional checkerboard dilution method in presence of ibuprofen; summary of the method: as §3
[14] = test system: Meyerozyma guilliermondii; test: Antibiofilm activity against Candida guilliermondii a410 assessed as fractional inhibitory concentration by two dimensional checkerboard dilution method in presence of diclofenac; summary of the method: as §2
[15] = test system: Nakaseomyces glabratus; test: Antibiofilm activity against Candida glabrata ATCC 15126 by two dimensional checkerboard dilution method in presence of ibuprofen; summary of the method: as §3
[16] = test system: Candida albicans; test: Antibiofilm activity against Candida albicans ATCC 24433 assessed as fractional inhibitory concentration by two dimensional checkerboard dilution method in presence of ibuprofen; summary of the method: as §3
[17] = test system: Candida albicans; test: Antibiofilm activity against Candida albicans ATCC 10231 at 1 mM after 24 hrs by XTT reduction assay relative to control; set-up: scale not given: the % may be the effect or the level left
Summary of the method: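 Biofilms grown on sterilized PVC disks: 1·10^6 cfu/ml Candida cells adhered for 1.5 h at 37 °C with shaking, washed with PBS, then matured 48 h at 37 °C in RPMI 1640 (MOPS, pH 7). Preformed biofilms were washed and exposed to drug, alone or in two-dimensional checkerboard combination, in RPMI 1640 for 24 h at 37 °C on a rocker.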

Compound | Activity [1] | Ratio [2] | Activity [3] | MIC [4] | Activity [5] | MIC [6] | MIC [7] | Ratio [8] | Ratio [9] | MIC [10] | Ratio [11] | Ratio [12] | Ratio [13] | Ratio [14] | MIC [15] | Ratio [16] | Activity [17]
CCCCCOc1ccc(-c2ccc(-c3ccc(C(=O)N[C@@H]4C[C@@H](O)[C@@H](O)NC(=O)[C@@H]5[C@@H](O)[C@@H](C)CN5C(=O)[C@H]([C@@H](C)O)NC(=O)[C@H]([C@H](O)[C@@H](O)c5ccc(O)cc5)NC(=O)[C@@H]5C[C@@H](O)CN5C(=O)[C@H]([C@H](C)O)NC4=O)cc3)cc2)cc1 | 51.21% | 0.05 | 16.09% | 0.4 µg/mL | 47.83% | 0.1 µg/mL | 0.1 µg/mL | 0.05 | 0.1 | 0.1 µg/mL | 0.05 | 0.1 | 0.2 | 0.05 | 0.1 µg/mL | 0.2 | 
CC(C)Cc1ccc(C(C)C(=O)O)cc1 (configuration not stated) [IBUPROFEN] |  |  |  |  |  |  |  |  |  |  |  |  |  |  |  |  | 16.26%
